We go through 23 compounds from ChEMBL document CHEMBL1667864, “Synthesis and biological assay of 4-aryl-6-chloro-quinoline derivatives as novel non-nucleoside anti-HBV agents” (Bioorg Med Chem, 2011).

Bounds are passed on as bounds.

As usually defined, the CC50 is the concentration that lowers cell viability or growth by half. High values mean lower toxicity to the cells, low ones greater toxicity to the cells. For orientation: IC50 means the concentration that inhibits the measured activity by half.

Series [1] in a line: Cytotoxicity against human HepG2(2.2.15) cells. It counts as cell-based.
The subject of series [2] is Hepatitis B virus. The series is described as follows: Antiviral activity against HBV infected in human HepG 2.215 cells assessed as inhibition of HBsAg secretion by ELISA. It counts as functional, organism-based. As to conditions: HepG2.2.15.
Series [3] can be described thus: Selectivity index, CC50 for human HepG 2.215 cells to IC50 for HBV infected in human HepG 2.215 cells assessed as inhibition of DNA replication. It counts as functional. In outline: (§1)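 SI calculated as CC₅₀ (concentration killing 50% of HepG 2.2.15 cells) divided by IC₅₀ (50% inhibition of HBV DNA replication, HBeAg or HBsAg secretion).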
The test system of series [4] is Hepatitis B virus. The series is described as follows: Antiviral activity against HBV infected in human HepG 2.215 cells assessed as inhibition of DNA replication by RT-PCR analysis. It counts as functional, organism-based. To be noted: HepG2.2.15. A digest of the protocol:
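HepG 2.2.15 cells were seeded at 5 × 10⁵ per well, with medium changed every 2 days. After 6 days, compounds were added and fresh medium was fed every other day for another 6 days. Total DNA was isolated from collected cells, and HBV DNA was quantified by real-time PCR. IC₅₀ is the concentration giving 50% inhibition of HBV DNA replication.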

Series [5] can be described thus: Selectivity index, CC50 for human HepG 2.215 cells to IC50 for HBV infected in human HepG 2.215 cells assessed as inhibition of HBsAg secretion. It counts as functional. A digest of the protocol: as §1
The subject of series [6] is Hepatitis B virus. The series is described as follows: Antiviral activity against HBV infected in human HepG 2.215 cells assessed as inhibition of HBeAg secretion by ELISA. The series is classed as functional, organism-based. As to conditions: HepG2.2.15. (ELISA stands for enzyme-linked immunosorbent assay.)
A short description of series [7]: Selectivity index, CC50 for human HepG 2.215 cells to IC50 for HBV infected in human HepG 2.215 cells assessed as inhibition of HBeAg secretion. The series is classed as functional. In outline:
as §1

`OCCc1c(Cl)nc2ccc(Cl)cc2c1-c1ccccc1Cl` returned a CC50 in series [1] of 42.5 µM. The IC50 in series [2] is 45.3 µM; in series [4], 9.8 µM; in series [6], 11.3 µM. The “Selectivity Index” value in series [3] is 4.3; in series [5], below 1; in series [7], 3.8.
In series [1], `C[C@H](Cn1cnc2c(N)ncnc21)OCP(=O)(O)O` [TENOFOVIR ANHYDROUS] returned a half-maximal cytotoxic concentration (CC50) above 1740 µM. In addition, the IC50 in series [2] worked out at 1450 µM; in series [4], 0.54 µM. Also, the “Selectivity Index” value is recorded as above 3222 in series [3], above 1.2 in series [5] and above 1.5 in series [7].
`[N-]=[N+]=NCCc1c(Cl)nc2ccc(Cl)cc2c1-c1ccccc1Cl` displayed a CC50 in series [1] above 2510 µM. Further, the half-maximal inhibitory concentration (IC50) is above 2510 µM in series [2], 16.6 µM in series [4] and above 2510 µM in series [6]. Further, the “Selectivity Index” value in series [3] is on record as above 151.4.
Take `OCCc1c(OCc2c(Cl)cccc2Cl)nc2ccc(Cl)cc2c1-c1ccccc1Cl`: it took 38.5 µM to reach half-maximal cytotoxicity in series [1] (CC50). Besides, the results for the IC50 in series [2], in series [4] and in series [6] were 18.2 µM, 17.7 µM and 12.2 µM, respectively. Besides, the “Selectivity Index” value in series [3] was 2.2; in series [5], 2.1; in series [7], 3.2.
In turn, `CC(C)(C)[Si](OCCc1c(OCc2c(Cl)cccc2Cl)nc2ccc(Cl)cc2c1-c1ccccc1Cl)(c1ccccc1)c1ccccc1` showed a CC50 in series [1] above 1030 µM. Besides, the concentration for half-maximal inhibition (IC50) in series [2], in series [4] and in series [6] was above 1030 µM in each case.
The compound `O=c1[nH]c2ccc(Cl)cc2c(-c2ccccc2Cl)c1CCO` came in with a CC50 in series [1] of 388 µM. The IC50 in series [2] came out at 70.2 µM; in series [4], 72.1 µM; in series [6], 340 µM. Further, the results for the “Selectivity Index” value in series [3], in series [5] and in series [7] were 5.4, 5.5 and 1.1, respectively.
In series [1], `CC(C)(C)[Si](OCCc1c(OS(=O)(=O)C(F)(F)F)nc2ccc(Cl)cc2c1-c1ccccc1Cl)(c1ccccc1)c1ccccc1` displayed a CC50 above 1560 µM. Also, the figures for the IC50 in series [2], in series [4] and in series [6] were 454 µM, above 1560 µM and 767 µM, respectively. In addition, the “Selectivity Index” value is above 3.4 in series [5] and 2 in series [7].
Regarding `OCCc1c(N2CCOCC2)nc2ccc(Cl)cc2c1-c1ccccc1Cl`, in series [1], the CC50 was above 1590 µM. Moreover, the half-inhibitory concentration (IC50) in series [2] was 323 µM; in series [4], above 1590 µM; in series [6] it was above 1590 µM. For the same compound, the “Selectivity Index” value in series [5] was above 4.9.
In series [1], `CC(C)(C)[Si](OCCc1c(Nn2nnc3ccccc32)nc2ccc(Cl)cc2c1-c1ccccc1Cl)(c1ccccc1)c1ccccc1` returned a CC50 above 1250 µM. Also, the values for the IC50 in series [2], in series [4] and in series [6] were above 1250 µM, 4.4 µM and above 1250 µM, respectively. Also, the “Selectivity Index” value in series [3] is given as above 284.5.
Take `[N-]=[N+]=NCCc1c(N=[N+]=[N-])nc2ccc(Cl)cc2c1-c1ccccc1Cl`: the CC50 in series [1] was above 2480 µM. In addition, the figures for the half-maximal inhibitory concentration (IC50) in series [2], in series [4] and in series [6] were above 2480 µM, 4.5 µM and above 2480 µM, respectively. The “Selectivity Index” value in series [3] is given as above 551.2.
Take `CC(C)(C)[Si](OCCc1c(OCc2c(F)cccc2F)nc2ccc(Cl)cc2c1-c1ccccc1Cl)(c1ccccc1)c1ccccc1`: the CC50 in series [1] was above 1870 µM. The IC50 in series [2], in series [4] and in series [6] was above 1870 µM in each case.
On to `COc1nc2ccc(Cl)cc2c(-c2ccccc2Cl)c1CCO`, for which the CC50 in series [1] worked out at 141 µM. The IC50 in series [2] was 66.3 µM; in series [4], 6.9 µM; in series [6], above 2710 µM. Also, the “Selectivity Index” value in series [3] is on record as 20.5; in series [5], 2.1; in series [7], below 1.
As for `CC(C)(C)[Si](OCCc1c(N2CCNCC2)nc2ccc(Cl)cc2c1-c1ccccc1Cl)(c1ccccc1)c1ccccc1`, in series [1], the CC50 was below 18.8 µM. Also, the IC50 is 18.8 µM in series [2], 42.8 µM in series [4] and above 1170 µM in series [6]. Besides, the “Selectivity Index” value is recorded as below 4.43 in series [3], below 1 in series [5] and below 1 in series [7].
As to `OCCc1c(OCc2c(F)cccc2F)nc2ccc(Cl)cc2c1-c1ccccc1Cl`, the CC50 in series [1] was 109 µM. Besides, the half-inhibitory concentration (IC50) in series [2] amounted to 43.5 µM; in series [4], 4.8 µM; in series [6], 1630 µM. For the same compound, the “Selectivity Index” value was 22.7 in series [3], 2.5 in series [5] and below 1 in series [7].
In the case of `CS(=O)(=O)OCCc1c(OS(C)(=O)=O)nc2ccc(Cl)cc2c1-c1ccccc1Cl`, the CC50 in series [1] came to 804 µM. Moreover, the values for the half-maximal inhibitory concentration (IC50) in series [2], in series [4] and in series [6] were 16.5 µM, 6.8 µM and 367 µM, respectively. For the same compound, the results for the “Selectivity Index” value in series [3], in series [5] and in series [7] were 118.2, 48.6 and 2.2, respectively.
Turning to `CS(=O)(=O)OCCc1c(Cl)nc2ccc(Cl)cc2c1-c1ccccc1Cl`, half-maximal cytotoxicity in series [1] (CC50) was put at 882 µM. Besides, the concentration for half-maximal inhibition (IC50) in series [2] is 1020 µM; in series [4] it was above 882 µM; in series [6] it was 647 µM. In addition, the “Selectivity Index” value was below 1 in series [5] and above 1.4 in series [7].
`OCCc1c(N2CCCCC2)nc2ccc(Cl)cc2c1-c1ccccc1Cl` yielded a CC50 in series [1] of 155 µM. Also, the IC50 in series [2] is 37.5 µM; in series [4] it was 151 µM; in series [6], 50 µM. In addition, the “Selectivity Index” value in series [3] amounted to 1; in series [5], 4.1; in series [7], 3.1.
For `CC(=O)OCCc1c(Cl)nc2ccc(Cl)cc2c1-c1ccccc1Cl`, the CC50 in series [1] came out at 116 µM. Moreover, the IC50 in series [2] stood at 147 µM; in series [4], 6.1 µM; in series [6], 70.9 µM. The “Selectivity Index” value in series [3] is 19.1; in series [5], below 1; in series [7], below 1.
The compound `CC(C)(C)[Si](OCCc1c(N2CCOCC2)nc2ccc(Cl)cc2c1-c1ccccc1Cl)(c1ccccc1)c1ccccc1` registered a CC50 in series [1] above 1200 µM. Also, the IC50 in series [2], in series [4] and in series [6] was above 1200 µM in each case.
As for `ClCCc1c(Cl)nc2ccc(Cl)cc2c1-c1ccccc1Cl`, the CC50 in series [1] is above 1400 µM. The IC50 in series [2] was above 1400 µM; in series [4], 19 µM; in series [6], above 1400 µM. In addition, the “Selectivity Index” value in series [3] is on record as above 73.8.
`OCCc1c(Nn2nnc3ccccc32)nc2ccc(Cl)cc2c1-c1ccccc1Cl` yielded a CC50 in series [1] of 82.4 µM. Also, the results for the IC50 in series [2], in series [4] and in series [6] were 37.7 µM, 8.3 µM and 111 µM, respectively. Also, the “Selectivity Index” value is given as 10 in series [3], 2.2 in series [5] and below 1 in series [7].
With `OCCc1c(N2CCNCC2)nc2ccc(Cl)cc2c1-c1ccccc1Cl`, the CC50 in series [1] is below 5 µM. The IC50 in series [2], in series [4] and in series [6] was above 5 µM throughout. In addition, the “Selectivity Index” value in series [5] and in series [7] was below 1 throughout.
In turn, `CC(C)(C)[Si](OCCc1c(N2CCCCC2)nc2ccc(Cl)cc2c1-c1ccccc1Cl)(c1ccccc1)c1ccccc1` gave a CC50 in series [1] above 969 µM. Besides, the values for the IC50 in series [2], in series [4] and in series [6] were above 969 µM, 6.7 µM and above 969 µM, respectively. Further, the “Selectivity Index” value in series [3] was above 143.7.
